Laboratory results as given in ChEMBL document CHEMBL1667774, “Synthesis and evaluation of a class of new coumarin triazole derivatives as potential antimicrobial agents” (2011).
≈ marks a conversion by molar mass, not a printed value.

Legend:
Staphylococcus aureus [1] = assay: Antimicrobial activity against Staphylococcus aureus ATCC 25923 by twofold broth dilution method; format: functional
Method in brief: (§1)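 Two-fold broth dilution in 96-well micro-test plates, following NCCLS recommendations. Enoxacin and Chloromycin served as positive controls for bacteria, and Fluconazole for fungi. The read-out is the MIC in µg/mL.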

Staphylococcus aureus [2] = assay: Antimicrobial activity against methicillin-resistant Staphylococcus aureus N 315 by twofold broth dilution method; format: functional
Method in brief: (§2)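 Antibacterial MIC, determined by two-fold serial broth dilution following the NCCLS-recommended method. Clinical antimicrobial drugs were run alongside as positive controls.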

Bacillus subtilis = assay: Antimicrobial activity against Bacillus subtilis ATCC 6633 by twofold broth dilution method; format: functional; method in brief: as §1
Micrococcus luteus = assay: Antimicrobial activity against Micrococcus luteus ATCC 4698 by twofold broth dilution method; format: functional; method in brief: as §1
Escherichia coli = assay: Antimicrobial activity against Escherichia coli ATCC 25922 by twofold broth dilution method; format: functional; method in brief: as §1
Proteus vulgaris = assay: Antimicrobial activity against Proteus vulgaris ATCC 6896 by twofold broth dilution method; format: functional; method in brief: as §1
Salmonella typhi = assay: Antimicrobial activity against Salmonella typhi ATCC 9484 by twofold broth dilution method; format: functional, Salmonella enterica subsp. enterica serovar Typhi; conditions: Salmonella enterica; method in brief: as §2
Shigella dysenteriae = assay: Antimicrobial activity against Shigella dysenteriae ATCC 49550 by twofold broth dilution method; format: functional; method in brief: as §2
Candida albicans = assay: Antifungal activity against Candida albicans ATCC 76615 by twofold broth dilution method; format: functional; method in brief: as §1
Saccharomyces cerevisiae = assay: Antifungal activity against Saccharomyces cerevisiae ATCC 9763 by twofold broth dilution method; format: functional; method in brief: as §1
Aspergillus fumigatus = assay: Antifungal activity against Aspergillus fumigatus ATCC 96918 by twofold broth dilution method; format: functional; method in brief: as §1

Row | Compound | MIC (Staphylococcus aureus [1]) | MIC (Staphylococcus aureus [2]) | MIC (Bacillus subtilis) | MIC (Micrococcus luteus) | MIC (Escherichia coli) | MIC (Proteus vulgaris) | MIC (Salmonella typhi) | MIC (Shigella dysenteriae) | MIC (Candida albicans) | MIC (Saccharomyces cerevisiae) | MIC (Aspergillus fumigatus)
1 | Cc1cc(=O)oc2cc(OCCCCCCn3cncn3)cc(OCCCCCCn3cncn3)c12 | 8 µg/mL (≈ 16.2 µM) | 16 µg/mL (≈ 32.3 µM) | 4 µg/mL (≈ 8.09 µM) | 8 µg/mL (≈ 16.2 µM) | 8 µg/mL (≈ 16.2 µM) | 8 µg/mL (≈ 16.2 µM) | 16 µg/mL (≈ 32.3 µM) | 8 µg/mL (≈ 16.2 µM) | 4 µg/mL (≈ 8.09 µM) | 4 µg/mL (≈ 8.09 µM) | 32 µg/mL (≈ 64.7 µM)
2 | Cc1cc(=O)oc2cc(OCc3ccc(Cn4cncn4)cc3)cc(OCc3ccc(Cn4cncn4)cc3)c12 | 32 µg/mL (≈ 59.9 µM) | 64 µg/mL (≈ 120 µM) | 64 µg/mL (≈ 120 µM) | 64 µg/mL (≈ 120 µM) | 64 µg/mL (≈ 120 µM) | 32 µg/mL (≈ 59.9 µM) | 32 µg/mL (≈ 59.9 µM) | 64 µg/mL (≈ 120 µM) | 32 µg/mL (≈ 59.9 µM) | 32 µg/mL (≈ 59.9 µM) | 64 µg/mL (≈ 120 µM)
3 | Cc1cc(=O)oc2cc(OCCCCn3cncn3)ccc12.Cl | 2 µg/mL | 8 µg/mL | 2 µg/mL | 2 µg/mL | 4 µg/mL | 8 µg/mL | 16 µg/mL | 16 µg/mL | 2 µg/mL | 4 µg/mL | 8 µg/mL
4 | Cc1cc(=O)oc2cc(OCc3ccc(Cn4cncn4)cc3)ccc12.Cl | 8 µg/mL | 16 µg/mL | 8 µg/mL | 8 µg/mL | 16 µg/mL | 16 µg/mL | 16 µg/mL | 16 µg/mL | 8 µg/mL | 16 µg/mL | 16 µg/mL
5 | Cc1cc(=O)oc2cc(OCCCCn3cncn3)cc(OCCCCn3cncn3)c12.Cl | 1 µg/mL | 2 µg/mL | 1 µg/mL | 1 µg/mL | 1 µg/mL | 2 µg/mL | 1 µg/mL | 1 µg/mL | 1 µg/mL | 2 µg/mL | 2 µg/mL
6 | Cc1cc(=O)oc2cc(OCc3ccc(Cn4cncn4)cc3)cc(OCc3ccc(Cn4cncn4)cc3)c12.Cl | 8 µg/mL | 16 µg/mL | 16 µg/mL | 16 µg/mL | 8 µg/mL | 16 µg/mL | 16 µg/mL | 16 µg/mL | 8 µg/mL | 16 µg/mL | 16 µg/mL
7 | Cc1cc(=O)oc2cc(OCCCCOc3ccc4c(C)cc(=O)oc4c3)ccc12 | 128 µg/mL (≈ 315 µM) | 512 µg/mL (≈ 1260 µM) | 128 µg/mL (≈ 315 µM) | 128 µg/mL (≈ 315 µM) | 256 µg/mL (≈ 630 µM) | 256 µg/mL (≈ 630 µM) | 256 µg/mL (≈ 630 µM) | 512 µg/mL (≈ 1260 µM) | 512 µg/mL (≈ 1260 µM) | 256 µg/mL (≈ 630 µM) | 512 µg/mL (≈ 1260 µM)
8 | Cc1cc(=O)oc2cc(OCCCCCOc3ccc4c(C)cc(=O)oc4c3)ccc12 | 128 µg/mL (≈ 304 µM) | 256 µg/mL (≈ 609 µM) | 256 µg/mL (≈ 609 µM) | 128 µg/mL (≈ 304 µM) | 256 µg/mL (≈ 609 µM) | 512 µg/mL (≈ 1220 µM) | 512 µg/mL (≈ 1220 µM) | 512 µg/mL (≈ 1220 µM) | 512 µg/mL (≈ 1220 µM) | 256 µg/mL (≈ 609 µM) | 512 µg/mL (≈ 1220 µM)
9 | Cc1cc(=O)oc2cc(OCCCCCCOc3ccc4c(C)cc(=O)oc4c3)ccc12 | 256 µg/mL (≈ 589 µM) | 512 µg/mL (≈ 1180 µM) | 128 µg/mL (≈ 295 µM) | 128 µg/mL (≈ 295 µM) | 256 µg/mL (≈ 589 µM) | 256 µg/mL (≈ 589 µM) | 512 µg/mL (≈ 1180 µM) | 512 µg/mL (≈ 1180 µM) | 512 µg/mL (≈ 1180 µM) | 256 µg/mL (≈ 589 µM) | 512 µg/mL (≈ 1180 µM)
10 | Cc1cc(=O)oc2cc(OCc3ccc(COc4ccc5c(C)cc(=O)oc5c4)cc3)ccc12 | > 512 µg/mL | > 512 µg/mL | > 512 µg/mL | > 512 µg/mL | > 512 µg/mL | > 512 µg/mL | > 512 µg/mL | > 512 µg/mL | > 512 µg/mL | 512 µg/mL (≈ 1130 µM) | > 512 µg/mL
11 | Cc1cc(=O)oc2cc(O)cc(O)c12 [5,7-DIHYDROXY-4-METHYLCOUMARIN] | 32 µg/mL (≈ 167 µM) | 64 µg/mL (≈ 333 µM) | 64 µg/mL (≈ 333 µM) | 64 µg/mL (≈ 333 µM) | 128 µg/mL (≈ 666 µM) | 128 µg/mL (≈ 666 µM) | 256 µg/mL (≈ 1330 µM) | 256 µg/mL (≈ 1330 µM) | 64 µg/mL (≈ 333 µM) | 256 µg/mL (≈ 1330 µM) | 256 µg/mL (≈ 1330 µM)
12 | O=C(N[C@H](CO)[C@H](O)c1ccc([N+](=O)[O-])cc1)C(Cl)Cl [CHLORAMPHENICOL] | 4 µg/mL (≈ 12.4 µM) | 16 µg/mL (≈ 49.5 µM) | 8 µg/mL (≈ 24.8 µM) | ≤ 4 µg/mL | 8 µg/mL (≈ 24.8 µM) | 8 µg/mL (≈ 24.8 µM) | 4 µg/mL (≈ 12.4 µM) | 4 µg/mL (≈ 12.4 µM) |  |  | 
13 | CCn1cc(C(=O)O)c(=O)c2cc(F)c(N3CCNCC3)nc21 [ENOXACIN] | 1 µg/mL (≈ 3.12 µM) | 4 µg/mL (≈ 12.5 µM) | 1 µg/mL (≈ 3.12 µM) | ≤ 1 µg/mL | 1 µg/mL (≈ 3.12 µM) | 1 µg/mL (≈ 3.12 µM) | 2 µg/mL (≈ 6.24 µM) | 1 µg/mL (≈ 3.12 µM) |  |  | 
14 | OC(Cn1cncn1)(Cn1cncn1)c1ccc(F)cc1F [FLUCONAZOLE] |  |  |  |  |  |  |  |  | 1 µg/mL (≈ 3.27 µM) | 2 µg/mL (≈ 6.53 µM) | 128 µg/mL (≈ 418 µM)
15 | Cc1cc(=O)oc2cc(O)ccc12 [HYMECROMONE] | 32 µg/mL (≈ 182 µM) | 64 µg/mL (≈ 363 µM) | 32 µg/mL (≈ 182 µM) | 32 µg/mL (≈ 182 µM) | 128 µg/mL (≈ 727 µM) | 256 µg/mL (≈ 1450 µM) | 128 µg/mL (≈ 727 µM) | 512 µg/mL (≈ 2910 µM) | 64 µg/mL (≈ 363 µM) | 128 µg/mL (≈ 727 µM) | 128 µg/mL (≈ 727 µM)
